Converted amounts (≈) assume the structure as drawn.
Columns and labels:
Format in all cases: functional
[1] = test system: Staphylococcus warneri; test: Antibacterial activity against Methicillin-resistant Staphylococcus warneri MB74 after 24 hrs by microdilution assay; details: MB74, 24 h
Method in brief: (§1)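 Broth microdilution MIC, run as in an earlier cited report. Strains are clinical isolates identified by standard methods and MALDI-TOF; E. faecalis MB19 and MB51 are Ligurian seawater isolates. Highest concentration tested was 128 μg/mL. MICs are given in μg/mL and μM, with oxacillin and vancomycin as reference antibiotics.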

[2] = test system: Enterococcus faecalis; test: Antibacterial activity against Vancomycin resistant Enterococcus faecalis MB1 after 24 hrs by microdilution assay; details: MB1, 24 h; method in brief: as §1
[3] = test system: Staphylococcus lugdunensis; test: Antibacterial activity against Staphylococcus lugdunensis MB96 after 24 hrs by microdilution assay; details: MB96, 24 h
Method in brief: (§2)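 Broth microdilution MIC against clinical or seawater-isolated strains (identified by standard procedures and MALDI-TOF), with compound solutions and testing as in earlier work. MIC reported in μg/mL and μM.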

[4] = test system: Staphylococcus hominis; test: Antibacterial activity against Methicillin-resistant Staphylococcus hominis MB124 after 24 hrs by microdilution assay; details: MB124, 24 h; method in brief: as §1
[5] = test system: Staphylococcus simulans; test: Antibacterial activity against Staphylococcus simulans MB94 after 24 hrs by microdilution assay; details: MB94, 24 h; method in brief: as §2
[6] = test system: Staphylococcus aureus; test: Antibacterial activity against Methicillin-resistant Staphylococcus aureus MB188 after 24 hrs by microdilution assay; details: MB188, 24 h; method in brief: as §1
[7] = test system: Enterococcus faecalis; test: Antibacterial activity against Vancomycin resistant Enterococcus faecalis MB19 after 24 hrs by microdilution assay; details: MB19, 24 h; method in brief: as §1
[8] = test system: Staphylococcus saprophyticus; test: Antibacterial activity against Staphylococcus saprophyticus MB41 after 24 hrs by microdilution assay; details: MB41, 24 h; method in brief: as §2
[9] = test system: Enterococcus durans; test: Antibacterial activity against Enterococcus durans MB113 after 24 hrs by microdilution assay; details: MB113, 24 h; method in brief: as §2
[10] = test system: Staphylococcus aureus; test: Antibacterial activity against Methicillin-resistant Staphylococcus aureus MB18 after 24 hrs by microdilution assay; details: MB18, 24 h; method in brief: as §1
[11] = test system: Enterococcus faecalis; test: Antibacterial activity against Enterococcus faecalis MB76 after 24 hrs by microdilution assay; details: MB76, 24 h; method in brief: as §1
[12] = test system: Staphylococcus epidermidis; test: Antibacterial activity against Methicillin-resistant Staphylococcus epidermidis MB165 after 24 hrs by microdilution assay; details: MB165, 24 h; method in brief: as §1
[13] = test system: Enterococcus faecalis; test: Antibacterial activity against Vancomycin resistant Enterococcus faecalis MB51 after 24 hrs by microdilution assay; details: MB51, 24 h; method in brief: as §1
[14] = test system: Enterococcus casseliflavus; test: Antibacterial activity against Vancomycin resistant Enterococcus casseliflavus MB159 after 24 hrs by microdilution assay; details: MB159, 24 h; method in brief: as §1
[15] = test system: Staphylococcus capitis; test: Antibacterial activity against Methicillin-resistant Staphylococcus capitis MB71 after 24 hrs by microdilution assay; details: MB71, 24 h; method in brief: as §1
[16] = test system: Enterococcus faecium; test: Antibacterial activity against Enterococcus faecium MB152 after 24 hrs by microdilution assay; details: MB152, 24 h; method in brief: as §2
[17] = test system: Enterococcus faecium; test: Antibacterial activity against Enterococcus faecium MB3 after 24 hrs by microdilution assay; details: MB3, 24 h; method in brief: as §2
[18] = test system: Enterococcus faecium; test: Antibacterial activity against Enterococcus faecium MB2 after 24 hrs by microdilution assay; details: MB2, 24 h; method in brief: as §2
[19] = test system: Staphylococcus haemolyticus; test: Antibacterial activity against Methicillin-resistant Staphylococcus haemolyticus MB115 after 24 hrs by microdilution assay; details: MB115, 24 h; method in brief: as §1
[20] = test system: Enterococcus avium; test: Antibacterial activity against Enterococcus avium MB119 after 24 hrs by microdilution assay; details: MB119, 24 h; method in brief: as §2
[21] = test system: Staphylococcus epidermidis; test: Antibacterial activity against Methicillin-resistant Staphylococcus epidermidis MB169 after 24 hrs by microdilution assay; details: MB169, 24 h; method in brief: as §1
[22] = test system: Enterococcus gallinarum; test: Antibacterial activity against Vancomycin resistant Enterococcus gallinarum MB111 after 24 hrs by microdilution assay; details: MB111, 24 h; method in brief: as §1

| SMILES | MIC [1] | MIC [2] | MIC [3] | MIC [4] | MIC [5] | MIC [6] | MIC [7] | MIC [8] | MIC [9] | MIC [10] | MIC [11] | MIC [12] | MIC [13] | MIC [14] | MIC [15] | MIC [16] | MIC [17] | MIC [18] | MIC [20] | MIC [22] | also measured |
| --- | --- | --- | --- | --- | --- | --- | --- | --- | --- | --- | --- | --- | --- | --- | --- | --- | --- | --- | --- | --- | --- |
| COc1ccc(-c2cc(=O)c3c(OC)c(OC)c(OC)cc3o2)cc1OC [SINENSETIN] | 344 µM | 86 µM | > 128 µg/mL | 344 µM | > 128 µg/mL | 344 µM | 344 µM (≈ 128 µg/mL) | > 128 µg/mL | 344 µM | > 128 µg/mL | 344 µM (≈ 128 µg/mL) | > 128 µg/mL | 172 µM (≈ 64 µg/mL) | 172 µM (≈ 64 µg/mL) | 344 µM | 172 µM | 344 µM | 344 µM (≈ 128 µg/mL) | 344 µM | 172 µM (≈ 64 µg/mL) | MIC [19]: > 128 µg/mL; MIC [21]: 344 µM |
| COC(=O)[C@]1(C)CCC[C@]2(C)[C@H]3CCC(C)(/C=C/c4occc4C)O[C@]3(C)CC[C@H]21 (stereo partly specified) | 309 µM | > 128 µg/mL | > 128 µg/mL | 309 µM | > 128 µg/mL | > 128 µg/mL | 309 µM (≈ 128 µg/mL) | 309 µM | > 128 µg/mL | 309 µM | 309 µM (≈ 128 µg/mL) | 309 µM | 309 µM (≈ 128 µg/mL) | 309 µM (≈ 128 µg/mL) | 155 µM | > 128 µg/mL | 309 µM | 309 µM (≈ 128 µg/mL) | > 128 µg/mL | 309 µM (≈ 128 µg/mL) | MIC [19]: > 128 µg/mL; MIC [21]: 155 µM |
| COc1ccc(-c2cc(=O)c3c(O)c(OC)c(OC)cc3o2)cc1O [EUPATORIN] | > 128 µg/mL | 186 µM | > 128 µg/mL | > 128 µg/mL | > 128 µg/mL | > 128 µg/mL | 186 µM (≈ 64 µg/mL) | > 128 µg/mL | > 128 µg/mL | > 128 µg/mL | 186 µM (≈ 64 µg/mL) | > 128 µg/mL | 372 µM (≈ 128 µg/mL) | 372 µM (≈ 128 µg/mL) | > 128 µg/mL | 372 µM | > 128 µg/mL | 372 µM (≈ 128 µg/mL) | 186 µM | 186 µM (≈ 64 µg/mL) | MIC [19]: > 128 µg/mL; MIC [21]: > 128 µg/mL |
| CC1(C)CCC[C@]2(C)[C@@H](CC[C@](C)(O)[C@H]3CO3)[C@](C)(O)CC[C@@H]12 | 198 µM | 99 µM | 198 µM | 395 µM | 395 µM | 395 µM | 198 µM (≈ 64.3 µg/mL) | 395 µM | 198 µM | 395 µM | 198 µM (≈ 64.3 µg/mL) | 395 µM | 99 µM (≈ 32.1 µg/mL) | 198 µM (≈ 64.3 µg/mL) | 395 µM | 198 µM | 99 µM | 198 µM (≈ 64.3 µg/mL) | 99 µM | 99 µM (≈ 32.1 µg/mL) | MIC [19]: 395 µM; MIC [21]: 395 µM |
| COc1cc2oc(-c3ccc(O)cc3)cc(=O)c2c(O)c1OC [CIRSIMARITIN] | > 128 µg/mL | 204 µM | 407 µM | > 128 µg/mL | > 128 µg/mL | > 128 µg/mL | 407 µM (≈ 128 µg/mL) | > 128 µg/mL | 407 µM | > 128 µg/mL | 407 µM (≈ 128 µg/mL) | > 128 µg/mL | 407 µM (≈ 128 µg/mL) | 407 µM (≈ 128 µg/mL) | 407 µM | 407 µM | 204 µM | 407 µM (≈ 128 µg/mL) | 204 µM | 102 µM (≈ 32.1 µg/mL) | MIC [19]: > 128 µg/mL; MIC [21]: > 128 µg/mL |
| CN[C@H](CC(C)C)C(=O)N[C@H]1C(=O)N[C@@H](CC(N)=O)C(=O)N[C@H]2C(=O)N[C@H]3C(=O)N[C@H](C(=O)N[C@H](C(=O)O)c4cc(O)cc(O)c4-c4cc3ccc4O)[C@H](O)c3ccc(c(Cl)c3)Oc3cc2cc(c3O[C@@H]2O[C@H](CO)[C@@H](O)[C@H](O)[C@H]2O[C@H]2C[C@](C)(N)[C@H](O)[C@H](C)O2)Oc2ccc(cc2Cl)[C@H]1O [VANCOMYCIN] | – | 22.1 µM | – | – | – | – | 22.1 µM (≈ 32 µg/mL) | – | 0.69 µM | – | 88.3 µM (≈ 128 µg/mL) | – | 44.2 µM (≈ 64.1 µg/mL) | 2.76 µM (≈ 4 µg/mL) | – | 177 µM | 88.3 µM | 1.38 µM (≈ 2 µg/mL) | 0.69 µM | 11 µM (≈ 15.9 µg/mL) | – |

From ChEMBL document CHEMBL4610084, “Antibacterial and ATP Synthesis Modulating Compounds from Salvia tingitana” (2020)
